From ChEMBL document CHEMBL4316598, “Synthesis, antiproliferative and apoptosis induction potential activities of novel bis(indolyl)hydrazide-hydrazone derivatives” (Bioorg Med Chem, 2019)
Activity calls are given as the source filed them. The rule behind the calls is not given here.

What was measured:
[1] = target: MAP kinase p38 (Homo sapiens) (UniProt O15264+Q15759+Q16539+P53778); test: Activation of MAPK p38 phosphorylation in human MCF7 cells assessed as increase in ratio of phosphorylated p38 to total p38 level at 5 uM by ELISA; assay type: cell-based
In short: (§1)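 Cell-based ELISA: HeLa or MCF-7 cells (20×10^3/well) grown overnight at 37 °C, 5% CO2, treated with 5 μM, then fixed and blocked. Probed with rabbit anti-total and anti-phospho P38, JNK or ERK1/2 (1:100), then HRP anti-rabbit IgG. Result is the phospho/total ratio; inhibitor arms use […], […] or SP600125. n=3.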

MCF7 [2] = test: Induction of ERK/MAPK signal transduction pathway in human MCF7 cells assessed as increase in p53 phosphorylation; assay type: cell-based
[3] = target: T1, Mitogen-activated protein kinase; ERK1/ERK2 (Homo sapiens) (UniProt P27361+P28482); test: Activation of ERK1/2 phosphorylation in human HeLa cells assessed as increase in ratio of phosphorylated ERK1/2 to total ERK1/2 level at 5 uM by ELISA; assay type: cell-based; in short: as §1
MCF7 [4] = test: Induction of apoptosis in human MCF7 cells assessed as late apoptotic cells at 1 uM after 16 hrs by annexin-V FITC/propidium iodide staining based flow cytometric analysis relative to control; assay type: functional
In short: (§2)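 Cells were grown in DMEM with 10% heat-inactivated FBS at 37 °C and 5% CO₂, then plated at 500,000 cells/well in 24-well plates. They were treated from a DMSO stock (DMSO ≤0.1%) for 8, 12 or 16 h. After a PBS wash, cells were resuspended in binding buffer (10 mM HEPES pH 7.4, 2.5 mM CaCl₂, 140 mM NaCl, 0.1% BSA), stained 40 min with FITC-annexin V, then with PI, and run on the flow cytometer immediately. Values are the mean of three independent experiments.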

HeLa [5] = test: Induction of ROS generation in human HeLa cells at 5 uM after 4 hrs by DCFH-DA staining-based fluorescence spectrophotometric analysis relative to control; assay type: functional
In short: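 DCFH-DA ROS: HeLa or MCF-7 cells at 2×10^6/well cultured 12 h, treated 4 or 8 h; t-BHP (10 μM) is the positive control. DCFH-DA 10 μM added for 10 min at 37 °C, cells washed twice with PBS. Fluorescence read at ex 485/em 520 nm. For the NAC arm, NAC (5 mM) is added to the medium before treatment.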

[6] = target: c-Jun N-terminal kinase, JNK (Homo sapiens) (UniProt P45983+P53779+P45984); test: Activation of JNK phosphorylation in human HeLa cells assessed as increase in ratio of phosphorylated JNK to total JNK level at 5 uM in presence of JNK inhibitor SP600125 by ELISA; assay type: cell-based; in short: as §1
MCF7 [7] = test: Effect on mitochondrial membrane potential in human MCF7 cells assessed as shift change at 5 uM after 2 hrs by Rhodamine 123 dye-based fluorescence assay; assay type: functional, cell-based
In short: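 Mitochondrial potential: HeLa or MCF-7 cells treated with 5 µM (final) for 1, 2, 4 and 8 h. Rhodamine 123 added, cells incubated 30 min at 37 °C, washed with PBS, and analysed by flow cytometry. Fluorescence histogram shift is compared with control.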

[8] = target: T1, Mitogen-activated protein kinase; ERK1/ERK2 (Homo sapiens); test: Activation of ERK1/2 phosphorylation in human MCF7 cells assessed as increase in ratio of phosphorylated ERK1/2 to total ERK1/2 level at 5 uM by ELISA; assay type: cell-based; in short: as §1
HeLa [9] = test: Induction of caspase-dependent apoptosis in human HeLa cells assessed as activation of caspase-9 at 1 to 3 uM after 24 hrs by Western blot analysis; assay type: functional, cell-based
In short: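 Cells were treated at 1, 3 and 5 µM for 24 h at 37 °C. Lysis was in ice-cold Triton X-100 buffer with protease and phosphatase inhibitors; nuclear proteins were extracted separately. Protein was quantified by BCA. Lysates were separated by electrophoresis, transferred to nitrocellulose and blocked in non-fat milk for 1 h. Primary antibody was applied overnight at 4 °C and secondary for 1 h at 28 °C. Detection was by enhanced chemiluminescence.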

MCF7 [10] = test: Induction of ERK/MAPK signal transduction pathway in human MCF7 cells assessed as increase in p21 level; assay type: cell-based
MCF7 [11] = test: Induction of apoptosis in human MCF7 cells assessed as viable cells at 1 uM after 8 hrs by annexin-V FITC/propidium iodide staining based flow cytometric analysis relative to control; assay type: functional; conditions: MCF7, 8 h, read-out: Activity; in short: as §2
MCF7 [12] = test: Induction of apoptosis in human MCF7 cells assessed as necrotic cells at 1 uM after 16 hrs by annexin-V FITC/propidium iodide staining based flow cytometric analysis relative to control; assay type: functional; in short: as §2
[13] = target: Tyrosine-protein kinase ABL1 (Homo sapiens) (UniProt P00519); test: Inhibition of ABL phosphorylation (unknown origin) at 50 uM after 5 to 60 mins by bioluminescence assay
In short: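 Kinase activity measured with compound at 1, 5, 10 and 50 μM, using a Kinase Reaction Rate Kit. Phosphorylation was followed by bioluminescent monitoring of ATP consumption, with light read at 5 min and 1 h. Staurosporine served as positive control. Data given as % kinase inhibition (% of control activity), from two separate experiments.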

[14] = target: T1, Mitogen-activated protein kinase; ERK1/ERK2 (Homo sapiens); test: Induction of ERK/MAPK signal transduction pathway in human MCF7 cells assessed as increase ERK1/2 translocation; assay type: cell-based
MCF7 [15] = test: Induction of ERK/MAPK signal transduction pathway in human MCF7 cells assessed as increase in c-jun level; assay type: cell-based
HeLa [16] = test: Induction of apoptosis in human HeLa cells assessed as early apoptotic cells at 1 uM after 12 hrs by annexin-V FITC/propidium iodide staining based flow cytometric analysis relative to control; assay type: functional; in short: as §2
MCF7 [17] = test: Induction of apoptosis in human MCF7 cells assessed as up-regulation of acetylated p53 level at 5 uM after 24 hrs by sandwich ELISA; assay type: functional, cell-based
In short: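 Cells were treated at 5 µM for 12, 24 and 48 h. Lysis was in ice-cold lysis buffer with 1 mM PMSF (5 min on ice), followed by three freeze-thaw cycles and a 10 min spin at 4 °C. Acetylated and total p53 were measured in the supernatant by kit sandwich ELISA, read at 450 nm. The control index is sample absorbance divided by that of untreated cells at the same time. Values are mean ± SD of triplicate experiments.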

HeLa [18] = test: Induction of ROS generation in human HeLa cells at 5 uM after 24 hrs by CM-H2DCFDA staining-based FACS analysis; assay type: functional, cell-based
In short: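 CM-H2DCFDA ROS: HeLa or MCF-7 cells at 2×10^6/well in 6-well plates treated with 5 μM (final) for 12 or 24 h at 37 °C. Cells harvested, washed with PBS, stained with CM-H2DCFDA in PBS 30 min at 37 °C, washed with ice-cold PBS. Read by FACScan with 488 nm argon laser.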

HeLa [19] = test: Induction of apoptosis in human HeLa cells assessed as early apoptotic cells at 1 uM after 8 hrs by annexin-V FITC/propidium iodide staining based flow cytometric analysis relative to control; assay type: functional; in short: as §2

T1 sequence (P27361 whole entry, looked up): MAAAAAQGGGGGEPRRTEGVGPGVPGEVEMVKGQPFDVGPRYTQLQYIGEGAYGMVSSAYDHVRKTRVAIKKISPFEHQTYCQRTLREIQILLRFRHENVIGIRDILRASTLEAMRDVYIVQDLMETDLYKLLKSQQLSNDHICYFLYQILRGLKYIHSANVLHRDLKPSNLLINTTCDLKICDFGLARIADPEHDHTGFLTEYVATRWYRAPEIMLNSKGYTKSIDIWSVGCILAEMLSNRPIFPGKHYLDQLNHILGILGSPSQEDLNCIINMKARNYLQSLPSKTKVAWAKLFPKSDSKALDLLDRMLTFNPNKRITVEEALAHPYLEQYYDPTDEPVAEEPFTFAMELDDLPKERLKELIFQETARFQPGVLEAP
T1 sequence (P28482 whole entry, looked up): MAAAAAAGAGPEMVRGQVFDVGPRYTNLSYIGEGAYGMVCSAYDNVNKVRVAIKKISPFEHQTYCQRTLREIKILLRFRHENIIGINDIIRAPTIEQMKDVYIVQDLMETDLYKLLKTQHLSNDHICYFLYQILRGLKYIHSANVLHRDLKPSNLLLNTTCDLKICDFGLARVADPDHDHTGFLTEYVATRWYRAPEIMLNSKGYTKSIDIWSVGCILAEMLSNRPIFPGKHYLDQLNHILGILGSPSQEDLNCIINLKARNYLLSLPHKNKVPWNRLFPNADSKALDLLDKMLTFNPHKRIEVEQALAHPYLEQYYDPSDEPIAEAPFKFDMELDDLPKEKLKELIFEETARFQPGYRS
Chain of Tyrosine-protein kinase ABL1 (Homo sapiens) (P00519 whole entry): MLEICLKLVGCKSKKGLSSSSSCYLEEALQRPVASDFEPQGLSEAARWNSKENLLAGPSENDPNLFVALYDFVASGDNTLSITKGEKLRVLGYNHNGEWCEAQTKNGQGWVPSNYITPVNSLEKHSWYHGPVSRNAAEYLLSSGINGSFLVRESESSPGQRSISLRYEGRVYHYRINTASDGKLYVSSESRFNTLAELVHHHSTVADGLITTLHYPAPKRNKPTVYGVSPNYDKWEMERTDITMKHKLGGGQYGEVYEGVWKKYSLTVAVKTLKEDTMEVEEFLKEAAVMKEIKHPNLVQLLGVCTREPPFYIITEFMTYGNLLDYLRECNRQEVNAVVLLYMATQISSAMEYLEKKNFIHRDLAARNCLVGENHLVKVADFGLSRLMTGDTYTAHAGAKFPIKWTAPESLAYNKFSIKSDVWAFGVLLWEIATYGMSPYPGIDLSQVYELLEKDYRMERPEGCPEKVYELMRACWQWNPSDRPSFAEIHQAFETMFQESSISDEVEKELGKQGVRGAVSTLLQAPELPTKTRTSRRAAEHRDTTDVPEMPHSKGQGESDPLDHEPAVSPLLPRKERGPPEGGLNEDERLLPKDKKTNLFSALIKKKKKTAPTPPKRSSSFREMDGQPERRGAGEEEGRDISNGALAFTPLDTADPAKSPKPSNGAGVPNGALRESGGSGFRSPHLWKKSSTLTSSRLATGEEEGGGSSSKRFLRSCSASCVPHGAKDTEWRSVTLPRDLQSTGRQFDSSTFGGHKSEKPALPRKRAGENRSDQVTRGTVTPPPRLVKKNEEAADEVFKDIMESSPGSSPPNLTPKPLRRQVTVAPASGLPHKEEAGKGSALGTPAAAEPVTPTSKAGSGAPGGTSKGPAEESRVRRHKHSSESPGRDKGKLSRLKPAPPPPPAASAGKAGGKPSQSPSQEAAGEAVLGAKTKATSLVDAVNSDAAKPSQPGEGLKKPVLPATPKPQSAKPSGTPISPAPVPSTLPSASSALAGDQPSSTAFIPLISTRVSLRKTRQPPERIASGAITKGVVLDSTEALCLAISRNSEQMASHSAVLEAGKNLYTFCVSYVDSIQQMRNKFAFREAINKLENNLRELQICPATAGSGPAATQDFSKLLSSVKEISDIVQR

Activity [1]: Active
Activity [3]: Active
Activity [6]: inactive
Activity [8]: Active
inhibition [13]: Active
Activity [14]: Active
SMILES: Cn1cc(/C=N\NC(=O)c2cn(C)c3ccc(Br)cc23)c2ccccc21
Activity (MCF7 [2]): Active
Activity (MCF7 [4]): 58.43%
Activity (HeLa [5]): 29.9%
Activity (MCF7 [7]): Active
Activity (HeLa [9]): inactive
Activity (MCF7 [10]): Active
viability at 1 µM (MCF7 [11]): 93.4%
Activity (MCF7 [12]): 4.71%
Activity (MCF7 [15]): Active
Activity (HeLa [16]): 33.51%
Activity (MCF7 [17]): Active
Activity (HeLa [18]): Active
Activity (HeLa [19]): 19.15%
